Only some compounds are listed: those with a hit (about 3.5% of all), similar ones and a draw of the others.
MrgX1 agonist = agonists of human MrgX1 receptor | Q96LB2 | MrgX1-HEK293 cells, Fluo-4 calcium fluorescence, agonist mode; active compounds read high | B-score at 10 µM | hit rate 0.44% among 310,000 | AID 588627;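 active = calcium response B-score plate-corrected fluorescence ratio at least 3 library SD, with starting fluorescence B-score inside 5 SD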
Target sequence (Q96LB2 whole entry, looked up): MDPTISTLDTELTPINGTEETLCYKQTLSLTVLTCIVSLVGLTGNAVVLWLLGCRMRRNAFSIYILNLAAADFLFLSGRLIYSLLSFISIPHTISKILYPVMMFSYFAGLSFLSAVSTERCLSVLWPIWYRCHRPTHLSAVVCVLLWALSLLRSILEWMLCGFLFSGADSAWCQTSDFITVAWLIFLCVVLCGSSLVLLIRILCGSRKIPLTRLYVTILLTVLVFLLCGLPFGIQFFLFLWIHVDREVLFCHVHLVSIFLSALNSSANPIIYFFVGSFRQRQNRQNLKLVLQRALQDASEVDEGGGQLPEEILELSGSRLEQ
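Test system: HEK293 cells stably expressing human MrgX1 receptor; amount: 15,000 cells per well; doses: compound delivered in addition one of three; times: overnight plating before 1 h dye loading; detection: Fluo-4 NW calcium-flux fluorescence, kinetic read; read-out basis: B-scored fluorescence response ratio; controls: positive and negative controls per plate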
MrgX1 allo act = allosterically activates human MrgX1 receptor signaling; Q96LB2; MrgX1-HEK293, Fluo-4 calcium flux, FDSS; active compounds read high; B-score at 10 µM; hit rate 0.63% among 310,000; AID 588675;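 active = plate-corrected calcium response at least 3 library SD above typical, normal starting fluorescence, not activating the receptor alone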;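 note: compound read alongside a low EC10 to EC30 dose of BAM8-22 agonist; peak minus trough fluorescence over baseline measured at the second addition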
RGS4 block = inhibitors of human RGS4; HEK293 M3R/RGS4 inducible, Fluo-4 calcium flux; active compounds read high; triggered by carbachol at its EC20; B-score at 10 µM; hit rate 0.45% among 310,000; AID 463165;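 active = B-score, a plate-corrected calcium signal, over three deviations above library mean, with baseline fluorescence within five deviations of library mean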;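 note: RGS4 expression induced by doxycycline in cells with stable M3 receptor; B-score is computed from the integrated fluorescence ratio over baseline after carbachol; higher B-score means a larger calcium signal and so more RGS4 inhibition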
RGS4 act = potentiators or activators of RGS4; HEK293 M3R/inducible RGS4, carbachol calcium flux Fluo4; active compounds read low; B-score at 10 µM; hit rate 0.92% among 310,000; AID 463111;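 active = B-score of the integrated calcium signal more than 4 SD below the library mean, with starting fluorescence not abnormally high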;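 note: negative B-score means reduced calcium response which marks RGS4 activation or potentiation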
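test system = HEK293 cells with stable M3R and inducible RGS4 | schedule = recording 10 s baseline at 1 Hz, 100 s post-agonist | technique = Fluo4-AM (2 µM) calcium-flux fluorescence, kinetic read | measure = Agonist-evoked peak-minus-minimum fluorescence over baseline, integrated ratio, B score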
MrgX1 antagonist = antagonists of human MrgX1 receptor. Q96LB2. MRGX1-HEK293 calcium flux, Fluo-4, BAM8-22 antagonism; active compounds read low. B-score at 10 µM. hit rate 1.3% among 310,000. AID 588676;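 active = calcium-response B-score plate-corrected more than 3 library SD below zero, starting fluorescence within 5 deviations, no agonist response on first addition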;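 note: peak minus trough fluorescence over baseline after final BAM8-22 challenge near maximal dose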
MrgX1 ant reconf = reconfirmed antagonist of human MrgX1 receptor signaling. remaining BAM8-22 calcium response % of control (active compounds read low), % at 10 µM. shares compounds with MrgX1 antagonist. hit rate 19% among 2,300. AID 602420. MrgX1-HEK293, BAM8-22 calcium flux, Fluo-4; active compounds read low;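 active = remaining agonist calcium response no higher than 100% minus 3 SD of agonist-only control wells, with starting fluorescence near control levels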;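 note: agonist BAM8-22 given at a near maximal EC90 to ECmax level; peak minus minimum fluorescence divided by baseline after agonist addition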
HEK293 Ca flux = activity in parental HEK293 cells lacking MrgX1. hit rate 2% among 4,000. fluorescence ratio F(max-min)/F0 at 10 µM. Fluo-4 calcium fluorescence, FDSS. shares compounds with MrgX1 antagonist. AID 624111;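 active = duplicate-averaged calcium fluorescence ratio at least three times the standard deviation of buffer wells, a nonspecific response in parental cells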
HEK293 Ca counter = counter-screen for MrgX1 allosteric activators: effect in parental HEK293 cells; shares compounds with MrgX1 antagonist; hit rate 0.4% among 4,000; fluorescence ratio F(max-min)/F0 at 10 µM; AID 624114; parental HEK293 calcium flux, Fluo-4 fluorescence ratio; active compounds read high;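 active = calcium fluorescence ratio, averaged over duplicates, at least 3 SD of the buffer-well ratio, meaning a nonspecific response in receptor-free cells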;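 note: untransfected parental HEK293 lacking MrgX1 used as counterscreen for MrgX1 allosteric activators; fluorescence change taken during the second addition on a kinetic imager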
HEK293 Ca cntr2 = MrgX1 activator counter-screen hit in parental HEK293 cells | Fluo-4 calcium fluorescence (FDSS); active compounds read high | AID 624115 | shares compounds with MrgX1 antagonist | fluorescence ratio F(max-min)/F0 at 10 µM | hit rate 8.7% among 4,000;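 active = calcium fluorescence ratio at least three times the spread of buffer wells, meaning a non-specific response in parental cells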
* hit, by the source's call; i = inactive; . = not tested or not shown.

SMILES	MrgX1 agonist	MrgX1 allo act	RGS4 block	RGS4 act	MrgX1 antagonist	MrgX1 ant reconf	HEK293 Ca flux	HEK293 Ca counter	HEK293 Ca cntr2
CC(=O)NC(Cc1ccc(F)cc1)C(=O)N1CCN(C(=O)NCc2ccccc2)CC1 (stereo not given)	i	i	i	i	i	.	.	.	.
Cc1ccc(S(=O)(=O)n2c(C)nc3ccccc32)cc1	i	i	i	i	i	.	.	.	.
CCN(C(=O)COc1ncnc2ccc(Br)cc12)C1CCS(=O)(=O)C1 (stereo not given)	i	i	i	i	-5.7*	i	i	i	i
CC(C)c1ccccc1NC(=O)C1CC(=O)N(C2CCCC2)C1 (stereo not given)	i	i	i	i	-5.1*	i	i	i	i
Cc1cccc(OCC(=O)Nc2ccc(NC(=O)c3ccco3)cc2)c1	.	.	i	i	.	.	.	.	.
COc1ccccc1C1C(C#N)=C(N)N(c2cccnc2)C2=C1C(=O)CC(C)(C)C2 (stereo not given)	i	i	i	i	-8.8*	i	i	i	i
CCc1cc(=O)oc2cc(C)cc(O)c12	i	i	i	i	i	.	.	.	.
CCOC(=O)c1c(NC(=S)NC(=O)c2ccc(Cn3cc(Cl)cn3)o2)sc2c1CCCCC2	i	i	i	i	i	.	.	.	.
